Source: PubChem BioAssay
Only some compounds are listed: those with a hit (about 6.1% of all), similar ones and a draw of the others.
RAM network inh – inhibitors of the yeast RAM network, primary screen, dse1pr::URA3 reporter, 5-FOA selection; S. cerevisiae dse1pr::URA3 reporter, 5-FOA growth OD615, 2 d; analog-sensitive cbk1-as2 kinase mutant strain; inhibition, % at 50 µM; 190,000 tested, 1.8% active;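 active = inhibition above a set limit, 3 SD over mean compound inhibition, cut at about 8.4% in these data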;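 also: 0% = DMSO-only wells with no growth and 100% = 10 µM 1-NA-PP1 full growth; inhibition rescues growth on 5-FOA so higher OD means more RAM inhibition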
Measles CPE – compounds protecting cells from measles virus cytopathic effect, primary screen, measles RdRp inhibitor project, single point, MLSMR library, absorbance; Measles virus-infected cells, CPE protection; protection (pct of control), % at 4 µM; 140,000 tested, 1.5% active; AID 841, 2007; in the data active = protection mostly above about 24%, no sharp cut-off; inactive = mostly below about 26%
WT yeast gro inh – growth inhibition of WT strain, primary screen, mitochondrial fusion inhibitor project, WT and mutant strains, chemical genetic; mitochondrial fusion phenotypic screen; inhibition, % at 10 µM; 190,000 tested, 2.1% active; in the data active = inhibition above about 58%; tested in S. cerevisiae
DAT uptake mod – changed hDAT dopamine uptake under cocaine IC80, either direction, primary screen, cocaine antagonist project, cell-based, LLC-PK1 hDAT, [14C]-dopamine uptake, MLSMR; AID 449768, 2010; LLC-PK1 hDAT cells, [14C]-dopamine uptake with cocaine IC80; actives deviate in either direction; 110,000 tested, 1.3% active; Sodium-dependent dopamine transporter (Homo sapiens), Q01959; B-score at 10 µM;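 active = Z score or B-score, a plate-position-corrected score, falls beyond the plate's 99.7% confidence bounds, in either direction; inactive = both scores lie inside the 99.7% bounds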;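 also: scored against the spread of the other compound wells on the same plate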
Target sequence (Q01959 whole entry, looked up): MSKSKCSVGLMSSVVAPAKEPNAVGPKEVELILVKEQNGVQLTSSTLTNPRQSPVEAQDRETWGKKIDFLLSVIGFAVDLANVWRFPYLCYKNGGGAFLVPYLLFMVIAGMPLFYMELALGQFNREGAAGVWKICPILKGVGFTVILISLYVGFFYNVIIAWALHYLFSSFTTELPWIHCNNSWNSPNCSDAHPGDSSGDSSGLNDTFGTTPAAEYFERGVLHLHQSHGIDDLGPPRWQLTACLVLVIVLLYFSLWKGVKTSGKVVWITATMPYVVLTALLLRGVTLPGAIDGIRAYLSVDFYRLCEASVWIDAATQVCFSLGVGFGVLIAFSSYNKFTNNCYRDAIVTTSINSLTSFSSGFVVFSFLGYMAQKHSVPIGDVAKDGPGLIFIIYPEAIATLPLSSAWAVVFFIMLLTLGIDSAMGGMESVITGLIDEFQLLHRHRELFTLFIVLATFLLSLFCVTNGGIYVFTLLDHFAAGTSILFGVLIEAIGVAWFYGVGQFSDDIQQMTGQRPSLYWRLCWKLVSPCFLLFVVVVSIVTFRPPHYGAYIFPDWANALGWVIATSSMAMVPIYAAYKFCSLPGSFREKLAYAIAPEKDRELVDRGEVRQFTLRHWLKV
BB579 growth dn – growth inhibitors of yeast BB579 in restrictive medium, primary screen, yeast lifespan-shortening project, S. cerevisiae; AID 804, 2007; 140,000 tested, 0.51% active; OD615, 48 h; inhibition, % at 10 µM;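 active = inhibition above a set limit, 3 SD over the mean compound inhibition, cut at about 44% in these data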
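System: Saccharomyces cerevisiae DeaD strain BB579, replicative lifespan model yeast. Buffer or medium: restrictive glucose-based CSMM-D medium. Doses: one dose, 10 µM compound with 0.25% DMSO. Timing: 4 h preincubation and 48 h exposure at 30 °C. Detection: turbidity as optical density at 615 nm. Benchmarks: amphotericin B 10 µg/mL, positive.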
Yeast lifespan up – compounds extending yeast replicative lifespan, primary screen, S. cerevisiae, OD615 | S. cerevisiae growth with nicotinamide; deaD strain in restrictive glucose medium | inhibition of the nicotinamide effect, % at 10 µM | 130,000 tested, 0.68% active;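 active = inhibition above a set limit, placed 3 SD over the median of all compounds, cut at about 26% in these data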;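 also: 0% = nicotinamide-treated wells and 100% = cells grown without nicotinamide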
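Assay system: DeaD-strain S. cerevisiae. Medium: CSMM-D glucose medium, restrictive. Reagent: nicotinamide, 1.5 mM, co-present with compound. Compound: 10 µM single point, 0.25% DMSO. Schedule: culture preincubation 4 h, compound exposure 48 h, both 30 °C. Detection: absorbance at 615 nm.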
* hit, by the source's call; x = no result given.

SMILES | RAM network inh | Measles CPE | WT yeast gro inh | DAT uptake mod | BB579 growth dn | Yeast lifespan up
Cn1c(=O)c2c(ncn2CC(=O)NCc2cccnc2)n(C)c1=O | 0.3 | 39.1* | -42.6 | -1.74 | -37.6 | -7.9
Cc1[nH]nc(SCC(=O)NCc2ccc(F)cc2)c1[N+](=O)[O-] | 1.8 | 14.9 | 7.5 | x | -11.0 | -1.8
COC(=O)c1sccc1N/N=C/c1cccc(OC)c1O | 7.0 | 6.7 | 17.2 | x | -25.6 | -2.9
O=[N+]([O-])c1ccccc1OCc1nc(-c2cccs2)no1 | 2.2 | x | -5.0 | x | x | x
O=C(CSc1nnc(-c2ccc(F)cc2)c2ccccc12)Nc1ccccc1 | 1.9 | 11.8 | 10.3 | x | 42.1 | -4.2
CC(C)COCc1ccc(O)c2ncccc12 | -0.4 | x | 16.0 | x | x | x
COc1ccc(N=c2oc3c(OC)cccc3cc2C(=O)NCc2ccco2)cc1OC | 9.9* | 19.6 | -37.0 | 0.0405 | -27.9 | -6.6
CCOC(=O)C1CCCN(c2c(N3CCc4ccccc4C3)c(=O)c2=O)C1 (stereo unspecified) | -0.2 | 3.9 | -7.3 | x | -10.3 | -6.8
COc1ccc(-c2noc(CCC(=O)N3CCN(c4cc(C)ccc4C)CC3)n2)cc1 | 3.7 | 5.0 | -7.6 | 0.329 | -25.3 | -16.9
CN(C)c1ccnc(N(Cc2ccccc2)Cc2ccccc2)c1C#N | 2.2 | 15.4 | 80.5* | 1.17 | -45.0 | -1.7
C=CCNC(=S)N/N=C/c1ccc(C(C)(C)C)cc1 | 0.1 | x | 76.5* | x | x | x
Cn1nc(C(F)(F)F)c(/C=N/OC(=O)c2ccccc2)c1Sc1ccc(Cl)cc1 | 10.4* | 10.9 | 4.4 | 0.0379 | -53.5 | -10.6
O=[N+]([O-])c1cccc2ccc(/C=C/c3ccc(C(F)(F)F)cc3)nc12 | 10.3* | 20.1 | 4.0 | x | -28.7 | -4.8
CCn1c(SCC(=O)Nc2nc3ccccc3s2)nnc1-c1ccc(OC)cc1 | 9.8* | 5.1 | -8.5 | 0.0341 | -18.6 | -3.2
CC(C)(C)C(=O)Nc1ccc(S(=O)(=O)c2ccc(NC(=O)C(C)(C)C)cc2)cc1 | 3.0 | 19.2 | x | -0.163 | -2.2 | -5.9
O=C(NCc1ccc2c(c1)OCO2)c1ccc(CS(=O)(=O)Cc2cccc(Cl)c2)o1 | 4.5 | 9.9 | -10.0 | x | -31.8 | 0.6
O=C(COc1ccc(/C=N/NC(=O)c2ccccc2)cc1)Nc1ccc([N+](=O)[O-])cc1 | 4.0 | 4.5 | 7.6 | -0.00963 | -42.6 | -4.3
O=C(Nc1nncs1)c1cc2c(s1)CCC2 | 1.3 | x | -16.2 | x | x | x
Cc1ccc(C)c2[nH]c(=O)c(CCNC(=O)c3cc4ccccc4o3)cc12 | 8.5* | 2.4 | -5.5 | -0.388 | -15.9 | -0.2
COc1ccc(C(CC(=O)O)NC(=O)c2ccccc2)cc1OC (stereo unspecified) | 3.0 | 10.0 | -7.4 | -0.0472 | -15.5 | -11.2
CCOc1ccc2[nH]c(=O)c(CN(Cc3cccs3)Cc3nnnn3C(C)(C)CC)cc2c1 | 2.4 | 25.0 | -10.2 | 0.411 | -49.8 | -20.5
O=C(OC1CCN(c2ncc(C(F)(F)F)cc2Cl)CC1)c1ccccc1 | 0.5 | 13.3 | 64.4* | 0.92 | -57.7 | -5.1
O=C(Nc1ccc(Cl)cc1C(=O)Nc1ccccn1)c1ccco1 | 5.4 | 1.7 | 25.3 | 0.158 | -44.8 | -12.8
COc1ccc(NC(=S)N(Cc2cccnc2)Cc2cc3cc(OC)c(OC)cc3[nH]c2=O)cc1 | 8.6* | x | 7.7 | x | x | x
CCCCCc1c(C)nc(N2CCc3ccccc32)[nH]c1=O | 9.9* | 7.4 | 2.9 | -0.0729 | -46.2 | 3.9
SMILES | RAM network inh | Measles CPE | WT yeast gro inh | DAT uptake mod | BB579 growth dn | Yeast lifespan up
Nn1c(SCc2cccc3ccccc23)nnc1-c1ccco1 | 5.3 | 2.0 | -31.8 | 0.778 | -26.3 | -5.4
Cc1c(-c2cccs2)[n+](=O)c2c(n1[O-])CCCCC2 | -0.5 | 12.0 | 58.0* | -0.827 | -12.9 | -16.0
Cc1cccc(N/N=C(\C=N\N)C(=O)c2ccc(Br)cc2)c1 | 0.0 | x | 76.6* | x | x | x
N=c1c2c(ncn1Cc1ccco1)Oc1c(ccc3ccccc13)C2c1ccccc1 (stereo unspecified) | -1.2 | 2.5 | 68.7* | x | -66.5 | -2.7
CCCCC1CCC(c2nc(-c3cccnc3)no2)CC1 (stereo unspecified) | -2.3 | 7.7 | 68.1* | -0.358 | 15.4 | -13.1
O=C(CCl)c1ccc2c(c1)CCN2C(=O)C1CCCCC1 | -0.4 | x | 10.9 | x | x | x
